5 compounds from ChEMBL document CHEMBL1134286, “Novel erythromycin derivatives with aryl groups tethered to the C-6 position are potent protein synthesis inhibitors and active against multidrug-resistant respiratory pathogens” (J Med Chem, 2001) can be followed below.

The structures appear in SMILES notation. ≈ marks a conversion by molar mass, not a printed value.

For test [1], the system named is Staphylococcus aureus. As to the kind of experiment: Minimum inhibitory concentration against Staphylococcus aureus A 5177 MLSB-i. In kind it is functional. In outline: (§1)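 MICs were determined by agar dilution following National Committee for Clinical Laboratory Standards recommendations. Values are in µg/mL.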
For test [2], the system named is Staphylococcus aureus. As to the kind of experiment: Minimum inhibitory concentration against Staphylococcus aureus A 5278 MLSB-c. In kind it is functional. In outline: as §1
Test [3] in a line: Minimum inhibitory concentration againstH. influenzae DILL Amp-R. The conditions noted are these: Haemophilus influenzae. Format: functional. In outline:
(§2)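 Whole-cell MIC determined by agar dilution following National Committee for Clinical Laboratory Standards recommendations; values expressed in µg/mL.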

Test [4] in a line: Minimum inhibitory concentration against Streptococcus pyogenes PIU2548 efflux. In kind it is functional. The essentials:
as §1

Test [5] relates to Streptococcus pneumoniae. The test can be described thus: Cell free inhibiting activity against erythromycin-susceptible strain Streptococcus pneumoniae 5635 (Wild type ribosomes for transcription/translation assay). Format: functional. In outline:
(§3)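 Cell-free coupled transcription/translation assay using bacterial ribosome S-30 extracts. Wild-type ribosomes were isolated from the erythromycin-susceptible strain S. pneumoniae 5635. Inhibition is reported as IC50 (µM).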

The nature of test [6]: Minimum inhibitory concentration against Streptococcus pyogenes 930MLSB. Format: functional. In outline:
as §1

In test [7] the test system is Staphylococcus aureus. The test can be described thus: Minimum inhibitory concentration against Staphylococcus aureus ATCC 6538PEry-S. Format: functional. The conditions noted are these: ATCC 6538P. In outline: as §1
In test [8] the test system is Streptococcus pneumoniae. The test can be described thus: Cell free inhibiting activity against MLSB-resistant strain Streptococcus pneumoniae 1813 (methylated ribosomes for transcription/translation assay).
Test [9] is filed under the species Mus musculus. The test can be described thus: Mouse protection tests for effective dose against Staphylococcus aureus 10649 ((erythromycin susceptible strain)) infected mice. Format: functional.
For test [10], the species on record is Mus musculus. The test can be described thus: Effective dose against Streptococcus pneumoniae 6303 (erythromycin susceptible strain). Format: functional.
Test [11] deals with Staphylococcus aureus. As to the kind of experiment: Minimum inhibitory concentration against Staphylococcus aureus 10649 (erythromycin susceptible strain). Format: functional. In outline:
as §1

Test [12] has as its system Streptococcus pneumoniae. As to the kind of experiment: Cell free inhibiting activity against Streptococcus pneumoniae 1813 (methylated ribosomes for transcription/translation assay). Format: functional.
Test [13] concerns Streptococcus pneumoniae. The test can be described thus: Cell free inhibiting activity against Streptococcus pneumoniae 5635(Wild type ribosomes for transcription/translation assay). In kind it is functional. In outline:
as §3

For test [14], the system named is Streptococcus pneumoniae. As to the kind of experiment: Minimum inhibitory concentration against Streptococcus pneumoniae 6303 (erythromycin susceptible strain). In kind it is functional. In outline: as §1
Test [15] is filed under the species Mus musculus. The test can be described thus: Mouse protection tests for effective dose against Streptococcus pneumoniae 6303 ((erythromycin susceptible strain)) infected mice. In kind it is functional.
The subject of test [16] is Streptococcus pneumoniae. The test can be described thus: Minimum inhibitory concentration against Streptococcus pneumoniae 5649 efflux. Format: functional. The essentials:
as §1

Test [17] can be described thus: Minimum inhibitory concentration against Streptococcus pneumoniae 5737 MLSB. Format: functional. In outline: as §1
The test system of test [18] is Streptococcus pneumoniae. The test can be described thus: Minimum inhibitory concentration against Streptococcus pneumoniae ATCC 6303 Ery-S. In kind it is functional. The essentials:
as §1

Test [19] can be described thus: Minimum inhibitory concentration against Streptococcus pyogenes EES 61 Ery-S. In kind it is functional. The essentials: as §1
The nature of test [20]: Minimum inhibitory concentration against Haemophilus influenzae DILL Amp-R. In kind it is functional. In outline:
as §1

Test [21] relates to Streptococcus pneumoniae. As to the kind of experiment: Cell free inhibiting activity against erythromycin-susceptible strain Streptococcus pneumoniae 5635 (Wild type ribosomes for transcription/translation assay).
Test [22] has as its system Staphylococcus aureus. As to the kind of experiment: Minimum against Staphylococcus aureus 10649 (erythromycin susceptible strain). Format: functional. The essentials:
as §1

The test system of test [23] is Streptococcus pneumoniae. The test can be described thus: Minimum against Streptococcus pneumoniae 6303 (erythromycin susceptible strain). In kind it is functional. In outline: as §2
In test [24] the test system is Streptococcus pneumoniae. The test can be described thus: Cell free inhibiting activity against MLSB-resistant strain Streptococcus pneumoniae 1813 (methylated ribosomes for transcription/translation assay). The source holds these as a separate data set.

The term IC50 denotes the concentration that inhibits the measured activity by half. As for `C=CCO[C@]1(C)C[C@@H](C)C(=O)[C@H](C)[C@@H](O)[C@](C)(O)[C@@H](CC)OC(=O)[C@H](C)[C@@H](O[C@H]2C[C@@](C)(OC)[C@@H](O)[C@H](C)O2)[C@H](C)[C@H]1O[C@@H]1O[C@H](C)C[C@H](N(C)C)[C@H]1O`, the MIC in test [1] was 12.5 µg/mL (≈ 16.1 µM); in test [2], more than 100 µg/mL; in test [3], 32 µg/mL (≈ 41.3 µM); in test [4], 64 µg/mL (≈ 82.7 µM); in test [6] it was more than 128 µg/mL; in [7], 0.78 µg/mL (≈ 1.01 µM). Also, the IC50 in test [5] is 150 nM; in test [8], more than 500000 nM.
The term ED50 denotes the dose that gives a 50% effect, or the effect in half of the subjects. Higher therefore signals weaker potency. Turning to `CC[C@H]1OC(=O)[C@H](C)[C@@H](O[C@H]2C[C@@](C)(OC)[C@@H](O)[C@H](C)O2)[C@H](C)[C@@H](O[C@@H]2O[C@H](C)C[C@H](N(C)C)[C@H]2O)[C@](C)(O)C[C@@H](C)CN(C)[C@H](C)[C@@H](O)[C@]1(C)O` [AZITHROMYCIN], the results for the ED50 in [9] and in test [10] were 24.8 mg/kg and 18.8 mg/kg, respectively. In addition, the MIC came to 0.78 µg/mL (≈ 1.04 µM) in [11] and 0.12 µg/mL (≈ 0.16 µM) in [14]. In addition, the IC50 in test [12] was more than 500000 nM; in test [13], 170 nM.
With `CC[C@H]1OC(=O)[C@H](C)C(=O)[C@H](C)[C@@H](O[C@@H]2O[C@H](C)C[C@H](N(C)C)[C@H]2O)[C@](C)(OCC=Cc2cnc3ccccc3c2)C[C@@H](C)C(=O)[C@H](C)[C@H]2NC(=O)O[C@@]21C` [CETHROMYCIN], the MIC in test [1] is 0.05 µg/mL (≈ 0.0653 µM); in test [2], more than 100 µg/mL; in [4], 0.25 µg/mL (≈ 0.326 µM); in [11], 0.05 µg/mL (≈ 0.0653 µM); in test [16], 0.125 µg/mL (≈ 0.163 µM); in test [17], 0.25 µg/mL (≈ 0.326 µM). Further, the MIC worked out at 0.004 µg/mL (≈ 0.00522 µM) in [18]; 0.004 µg/mL (≈ 0.00522 µM) in test [14]; 1 µg/mL (≈ 1.31 µM) in [6]; 0.05 µg/mL (≈ 0.0653 µM) in test [7]; 0.004 µg/mL (≈ 0.00522 µM) in [19]; 2 µg/mL (≈ 2.61 µM) in test [20]. For the same compound, the ED50 is 9.4 mg/kg in [9] and 7.8 mg/kg in [15]. The IC50 stood at 28000 nM in test [8] and 40 nM in test [21].
As for `CC[C@H]1OC(=O)[C@H](C)[C@@H](O[C@H]2C[C@@](C)(OC)[C@@H](O)[C@H](C)O2)[C@H](C)[C@@H](O[C@@H]2O[C@H](C)C[C@H](N(C)C)[C@H]2O)[C@](C)(OC)C[C@@H](C)C(=O)[C@H](C)[C@@H](O)[C@]1(C)O` [CLARITHROMYCIN], the ED50 in test [9] stood at 16.7 mg/kg; in test [15], 27.9 mg/kg. For the same compound, the MIC in test [22] came out at 0.2 µg/mL (≈ 0.267 µM); in test [23] it was 0.03 µg/mL (≈ 0.0401 µM). The IC50 in [12] was more than 500000 nM; in [13], 90 nM.
Turning to `CC[C@H]1OC(=O)[C@H](C)[C@@H](O[C@H]2C[C@@](C)(OC)[C@@H](O)[C@H](C)O2)[C@H](C)[C@@H](O[C@@H]2O[C@H](C)C[C@H](N(C)C)[C@H]2O)[C@](C)(O)C[C@@H](C)C(=O)[C@H](C)[C@@H](O)[C@]1(C)O` [ERYTHROMYCIN], the MIC in test [1] is 6.2 µg/mL (≈ 8.45 µM); in [2], more than 100 µg/mL; in test [3], 8 µg/mL (≈ 10.9 µM); in [4], 16 µg/mL (≈ 21.8 µM); in test [16], 32 µg/mL (≈ 43.6 µM); in test [17], more than 128 µg/mL. Also, the MIC in test [18] is 0.06 µg/mL (≈ 0.0818 µM); in [6], more than 128 µg/mL; in test [7], 0.2 µg/mL (≈ 0.273 µM); in test [19] it was 0.06 µg/mL (≈ 0.0818 µM). The IC50 in test [5] was 120 nM; in test [24], more than 500000 nM.
